Assay results as given in ChEMBL document CHEMBL1139326, “The design, synthesis, and antiviral activity of 4'-azidocytidine analogues against hepatitis C virus replication: the discovery of 4'-azidoarabinocytidine” (J Med Chem, 2009).

tested on: Hepatitis C virus; assay: Antiviral activity against Hepatitis C virus infected human 2209-23 cells by genotype 1b replicon assay; assay type: functional, organism-based, Hepacivirus hominis

SMILES | IC50 [µM]
[N-]=[N+]=N[C@]1(CO)O[C@@H](n2ccc(N)nc2=O)[C@@H](O)[C@@H]1O | 0.171
[N-]=[N+]=N[C@]1(CO)O[C@@H](n2ccc(N)nc2=O)[C@H](O)[C@H]1O | 27.8
Nc1ccn([C@@H]2O[C@H](CO)[C@@H](O)[C@@H]2O)c(=O)n1 [CYTARABINE] | 0.02

The remaining lines, values ahead:

IC50 [µM] | SMILES
> 100 | C[C@]1(O)[C@H](n2ccc(N)nc2=O)O[C@@](CO)(N=[N+]=[N-])[C@H]1O
> 100 | [N-]=[N+]=N[C@@]1(CO)C[C@@H](O)[C@H](n2ccc(N)nc2=O)O1
> 100 | C[C@@]1(O)[C@H](n2ccc(N)nc2=O)O[C@@](CO)(N=[N+]=[N-])[C@H]1O

tested on: not listed separately; assay: Cytotoxicity against human 2209-23 cells by WST1 cell ciability assay; assay type: cell-based

SMILES | CC50 [µM]
Nc1ccn([C@@H]2O[C@H](CO)[C@@H](O)[C@@H]2O)c(=O)n1 [CYTARABINE] | < 100

tested on: not listed separately; assay: Antiproliferative activity against human 2209-23 cells by [3H]thymidine incorporation scintillation proximity assay; assay type: functional, cell-based
Method in brief: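 Cell proliferation was read as uptake of tritiated thymidine into cellular DNA, quantified by scintillation proximity, and reported as an IC50. It served to flag possible loss of selectivity against human polymerases.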

SMILES | IC50 [µM]
[N-]=[N+]=N[C@]1(CO)O[C@@H](n2ccc(N)nc2=O)[C@@H](O)[C@@H]1O | > 100
[N-]=[N+]=N[C@]1(CO)O[C@@H](n2ccc(N)nc2=O)[C@H](O)[C@@H]1O [4'-AZIDOCYTIDINE] | > 100
Nc1ccn([C@@H]2O[C@H](CO)[C@@H](O)[C@@H]2O)c(=O)n1 [CYTARABINE] | 0.029
